Data as given in ChEMBL document CHEMBL1123026, “Preparation and antiarthritic and analgesic activity of 4,5-diaryl-2-(substituted thio)-1H-imidazoles and their sulfoxides and sulfones” (1985).

Tests used:
Format in all cases: functional
Rattus norvegicus [1] = assay: Effective dose determined against rat adjuvant arthritis after peroral administration; details: po
Summary of the method: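 Male Lewis rats (130-150 g) given 0.1 mL Mycobacterium butyricum adjuvant (5 mg/mL in mineral oil) s.c. into the right hind paw; arthritis developed for 2 weeks. Groups of 10 matched for severity were dosed orally by gavage in PVA-acacia vehicle (10 mL/kg) for 7 days. Uninjected left paw volume was measured the day after the last dose. Percent decrease was calculated vs arthritic and nonarthritic controls. ED50 was read from a visually fitted semilog dose-response line.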

Mus musculus [2] = assay: Effective dose determined by mouse phenyl-p-benzoquinone writhing (PQW) assay after peroral administration; details: po
Summary of the method: (§1)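 Fasted (17-21 h) female white mice, 5-20 per double-blind test, dosed orally with compound suspended in 1% methylcellulose. 0.20 mL aqueous 0.01% phenyl-p-benzoquinone given i.p. 6 min before a 10-min observation for stretching/writhing. ED50 (dose protecting 50% of mice) calculated by the moving-average method.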

Rattus norvegicus [3] = assay: Decrease in paw volume was evaluated at dose 25 mg/kg
Summary of the method: (§2)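 Male Lewis rats (130-150 g) got 0.1 mL adjuvant (heat-killed Mycobacterium butyricum, 5 mg/mL in mineral oil) subplantar in the right hind paw and were left 2 weeks. Groups of 10 matched for severity were dosed orally by gavage (PVA-acacia vehicle, 10 mL/kg) for 7 days. Uninjected left hind paw volume was read the next day. % decrease = (arthritic control − treated)/(arthritic − nonarthritic control) × 100; Student's t-test.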

Rattus norvegicus [4] = assay: Decrease in paw volume was evaluated at dose 1 mg/kg; summary of the method: as §2
Rattus norvegicus [5] = assay: Decrease in paw volume by the effect of compound at a dose of 50 mg/kg; summary of the method: as §2
Mus musculus [6] = assay: Effective dose by mouse phenyl-p-benzoquinone writhing (PQW)assay after peroral administration; highest dose was tested; details: po; summary of the method: as §1
Rattus norvegicus [7] = assay: Decrease in paw volume was evaluated at dose 30 mg/kg; summary of the method: as §2
Rattus norvegicus [8] = assay: Decrease in paw volume was evaluated at dose 9 mg/kg; summary of the method: as §2
Rattus norvegicus [9] = assay: Decrease in paw volume by the effect of compound at a dose of 100 mg/kg; summary of the method: as §2

## O=S(=O)(CCC(F)(F)F)c1nc(-c2ccccc2)c(-c2ccccc2)[nH]1
Rattus norvegicus [1]
  ED50: > 75 mg/kg
Mus musculus [2]
  ED50: > 135 mg/kg

## CSc1nc(-c2ccc(F)cc2)c(-c2ccc(C(F)(F)F)cc2)[nH]1
Mus musculus [2]
  ED50: > 130 mg/kg

## C[S+]([O-])c1nc(-c2ccc(F)cc2)c(-c2ccc(F)cc2)[nH]1 (stereo unspecified)
Mus musculus [2]
  ED50: > 130 mg/kg

## CSc1nc(-c2ccc(C)cc2)c(-c2ccc(C)cc2)[nH]1
Mus musculus [2]
  ED50: > 130 mg/kg
Rattus norvegicus [3]
  Decrease: 26%

## O=S(=O)(CC(F)(F)C(F)(F)F)c1nc(-c2ccccc2)c(-c2ccccc2)[nH]1
Rattus norvegicus [1]
  ED50: > 100 mg/kg
Mus musculus [2]
  ED50: > 130 mg/kg

## FC(Br)C(F)(F)Sc1nc(-c2ccccc2)c(-c2ccccc2)[nH]1 (stereo unspecified)
Rattus norvegicus [1]
  ED50: 11 mg/kg
Mus musculus [2]
  ED50: > 130 mg/kg

## FC(F)C(F)(F)Sc1nc(-c2cccc(Cl)c2)c(-c2ccccc2)[nH]1
Mus musculus [2]
  ED50: > 130 mg/kg

## COc1ccc(-c2nc([S+](C)[O-])[nH]c2-c2ccc(OC)cc2)cc1 (stereo unspecified)
Rattus norvegicus [1]
  ED50: 6.5 mg/kg
Mus musculus [2]
  ED50: > 135 mg/kg

## FC(F)C(F)(F)Sc1nc(-c2ccc(Cl)cc2)c(-c2ccc(C(F)(F)F)cc2)[nH]1
Rattus norvegicus [4]
  Decrease: 35%
Mus musculus [2]
  ED50: > 130 mg/kg

## C[S+]([O-])c1nc(-c2ccc(Cl)c(Cl)c2)c(-c2ccccc2)[nH]1 (stereo unspecified)
Mus musculus [2]
  ED50: > 130 mg/kg
Rattus norvegicus [5]
  Decrease: 46%

## COc1ccc(-c2nc(S(=O)(=O)C(C)C)[nH]c2-c2ccc(OC)cc2)cc1
Mus musculus [2]
  ED50: > 130 mg/kg

## FC(F)C(F)(F)Sc1nc(-c2ccccc2)c(-c2ccccc2)[nH]1
Rattus norvegicus [1]
  ED50: 1.2 mg/kg
Mus musculus [6]
  ED50: 81 mg/kg

## FC(F)Sc1nc(-c2ccccc2)c(-c2ccccc2)[nH]1
Rattus norvegicus [1]
  ED50: 27 mg/kg
Mus musculus [2]
  ED50: > 130 mg/kg

## FC(F)C(F)(F)Sc1nc(-c2ccc(Cl)cc2)c(-c2ccc(Cl)cc2)[nH]1
Rattus norvegicus [1]
  ED50: 0.33 mg/kg
Mus musculus [2]
  ED50: > 135 mg/kg

## CS(=O)(=O)c1nc(-c2ccc(Cl)c(Cl)c2)c(-c2ccccc2)[nH]1
Mus musculus [2]
  ED50: > 130 mg/kg
Rattus norvegicus [5]
  Decrease: 59%

## CCCCS(=O)(=O)c1nc(-c2ccccc2)c(-c2ccccc2)[nH]1
Rattus norvegicus [1]
  ED50: > 100 mg/kg
Mus musculus [2]
  ED50: > 130 mg/kg

## COc1ccc(-c2nc(SC(C)C)[nH]c2-c2ccc(OC)cc2)cc1
Rattus norvegicus [7]
  Decrease: 38%

## COc1ccc(-c2nc(SCSC)[nH]c2-c2ccc(OC)cc2)cc1
Rattus norvegicus [7]
  Decrease: 46%
Mus musculus [2]
  ED50: > 130 mg/kg

## Fc1cccc(-c2nc(SC(F)(F)C(F)F)[nH]c2-c2ccccc2)c1
Rattus norvegicus [1]
  ED50: 2.5 mg/kg
Mus musculus [2]
  ED50: > 130 mg/kg

## CS(=O)(=O)c1nc(-c2ccc(Cl)cc2)c(-c2ccccc2)[nH]1
Mus musculus [2]
  ED50: > 130 mg/kg

## FC(F)C(F)(F)Sc1nc(-c2ccc(C(F)(F)F)cc2)c(-c2ccccc2)[nH]1
Mus musculus [2]
  ED50: > 130 mg/kg

## CSc1nc(-c2ccc(Cl)c(Cl)c2)c(-c2ccccc2)[nH]1
Mus musculus [2]
  ED50: > 130 mg/kg
Rattus norvegicus [3]
  Decrease: 62%

## CSc1nc(-c2ccc(C(F)(F)F)cc2)c(-c2ccc(C(F)(F)F)cc2)[nH]1
Mus musculus [2]
  ED50: > 130 mg/kg
Rattus norvegicus [8]
  Decrease: 29%

## O=S(=O)(c1nc(-c2ccccc2)c(-c2ccccc2)[nH]1)C(F)(F)C(F)F
Rattus norvegicus [1]
  ED50: 0.095 mg/kg

## COc1ccc(-c2nc([S+]([O-])CC(F)(F)F)[nH]c2-c2ccc(OC)cc2)cc1 (stereo unspecified)
Rattus norvegicus [1]
  ED50: 11 mg/kg

## Fc1ccc(-c2nc(SC(F)(F)C(F)F)[nH]c2-c2ccccc2)cc1
Rattus norvegicus [1]
  ED50: 0.18 mg/kg
Mus musculus [2]
  ED50: > 130 mg/kg

## CS(=O)(=O)c1nc(-c2ccc(Cl)cc2)c(-c2ccc(F)cc2)[nH]1
Mus musculus [2]
  ED50: > 130 mg/kg

## FC(F)(F)CSc1nc(-c2ccc(Cl)cc2)c(-c2ccc(Cl)cc2)[nH]1
Rattus norvegicus [1]
  ED50: 4 mg/kg
Mus musculus [2]
  ED50: > 130 mg/kg

## Fc1ccc(-c2[nH]c(SC(F)(F)C(F)F)nc2-c2ccc(Cl)cc2)cc1
Mus musculus [2]
  ED50: > 130 mg/kg

## Cc1ccc(-c2[nH]c(S(C)(=O)=O)nc2-c2ccccc2)cc1
Rattus norvegicus [9]
  Decrease: 45%
Mus musculus [2]
  ED50: > 130 mg/kg

## CS(=O)(=O)c1nc(-c2ccc(F)cc2)c(-c2ccc(C(F)(F)F)cc2)[nH]1
Mus musculus [2]
  ED50: > 130 mg/kg

## CS(=O)(=O)c1nc(-c2ccc(Cl)cc2)c(-c2ccc(Cl)cc2)[nH]1
Mus musculus [2]
  ED50: 3.7 mg/kg

## COc1ccc(-c2nc(S(=O)(=O)C(F)(F)C(F)F)[nH]c2-c2ccc(OC)cc2)cc1
Rattus norvegicus [1]
  ED50: 1.4 mg/kg

## COc1ccc(-c2nc(SC)[nH]c2-c2ccc(OC)cc2)cc1
Rattus norvegicus [1]
  ED50: 4.5 mg/kg
Mus musculus [2]
  ED50: > 135 mg/kg

## COc1ccc(-c2[nH]c(SC)nc2-c2ccccc2)cc1
Mus musculus [2]
  ED50: > 130 mg/kg
Rattus norvegicus [3]
  Decrease: 35%

## CSCSc1nc(-c2ccccc2)c(-c2ccccc2)[nH]1
Rattus norvegicus [1]
  ED50: > 50 mg/kg
Mus musculus [2]
  ED50: > 130 mg/kg

## FC(F)(F)Sc1nc(-c2ccccc2)c(-c2ccccc2)[nH]1
Rattus norvegicus [4]
  Decrease: 27%
Mus musculus [2]
  ED50: > 130 mg/kg

## CSc1nc(-c2ccc(F)cc2)c(-c2ccc(F)cc2)[nH]1
Rattus norvegicus [1]
  ED50: 4 mg/kg
Mus musculus [2]
  ED50: > 130 mg/kg

## CSc1nc(-c2cccc(F)c2)c(-c2ccccc2)[nH]1
Rattus norvegicus [1]
  ED50: 75 mg/kg
Mus musculus [2]
  ED50: > 130 mg/kg

## FC(F)C(F)(F)Sc1nc(-c2cccc(Cl)c2)c(-c2cccc(Cl)c2)[nH]1
Rattus norvegicus [1]
  ED50: 1.2 mg/kg
Mus musculus [2]
  ED50: > 130 mg/kg
